The text below walks through data of ChEMBL document CHEMBL3286109, “Structure-activity relationship studies of indole-based compounds as small molecule HIV-1 fusion inhibitors targeting glycoprotein 41” (J Med Chem, 2014).

The nature of data set [1]: Therapeutic index, ratio of TC50 for human PBMC to EC50 for HIV-1 92UG001 subtype D infected in human PBMC. The settings on record: read-out: TI.
Data set [2] relates to Human immunodeficiency virus 1. The experiment in a line: Antiviral activity against HIV-1 92BR014 subtype B infected in human PBMC assessed as reverse transcriptase activity after 6 days by microtiter plate-based assay. In kind it is functional, organism-based. The settings on record: Human immunodeficiency virus 1, 92BR014 subtype B, 144 h. An outline of the steps:
(§1)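 PBMCs from screened donors, Ficoll-purified, stimulated with 4 μg/mL phytohemagglutinin, kept in 20 U/mL IL-2; cells from two donors pooled, 5 × 10^4 cells/well.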

Data set [3] is described as follows: Binding affinity to HIV1 Envelope glycoprotein gp41 Fe(env2.0)3 using C18FL as probe by fluorescence assay. The arrangement: species or system Human immunodeficiency virus 1.
Data set [4] has as its system Human immunodeficiency virus 1. The experiment in a line: Antiviral activity against HIV-1 00UG_D26830M4 subtype D infected in human PBMC assessed as reverse transcriptase activity after 6 days by microtiter plate-based assay. The format is functional, organism-based. The settings on record: Human immunodeficiency virus 1, 00UG_D26830M4 subtype D, 144 h. The essentials:
as §1

Data set [5] can be described thus: Therapeutic index, ratio of TC50 for human PBMC to EC50 for HIV-1 92BR014 subtype B infected in human PBMC. The settings on record: read-out: TI. The essentials:
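Human PBMC from screened donors were Ficoll-purified, stimulated with 4 μg/mL phytohemagglutinin, and kept in 20 U/mL IL-2. Cells from two donors were pooled at 5 × 10^4 cells/well and given nine serial compound dilutions in triplicate, then HIV-1 at a final MOI of about 0.1. TC50 was measured in parallel cultures by MTS viability. TI = TC50/EC50.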

Data set [6] can be described thus: Retardation factor of the compound using 50% EtOAc/hexanes as solvent system by silca gel chromatography. The format is physicochemical.
The nature of data set [7]: Therapeutic index, ratio of TC50 for human PBMC to EC50 for HIV-1 Ba-L subtype B infected in human PBMC. The settings on record: read-out: TI.
Data set [8] has as its system Human immunodeficiency virus 1. Description: Antiviral activity against HIV-1 92UG001 subtype D infected in human PBMC assessed as reverse transcriptase activity after 6 days by microtiter plate-based assay. In kind it is functional, organism-based. The settings on record: Human immunodeficiency virus 1, 92UG001 subtype D, 144 h. An outline of the steps:
as §1

The nature of data set [9]: Inhibition of HIV1 HXB2 gp41-mediated cell-cell fusion between viral envelope-expressing human HL2/3 cells to human TZM-bl cells by luciferase reporter assay. In kind it is cell-based. The settings on record: Human immunodeficiency virus 1, HXB2, TZM-bl.
Data set [10] has as its system Human immunodeficiency virus 1. The experiment in a line: Antiviral activity against HIV-1 3B infected in human MAGI-CCR5 cells assessed as inhibition of viral replication after 48 hrs by chemiluminescence assay. The format is functional, organism-based. The settings on record: Human immunodeficiency virus 1, 3B, MAGI-CCR5, 48 h.
Data set [11] in a line: Therapeutic index, ratio of TC50 for human PBMC to EC50 for HIV-1 01CM0005BBY subtype CRF02_AG infected in human PBMC. The settings on record: read-out: TI.
For data set [12], the system named is Human immunodeficiency virus 1. Description: Antiviral activity against HIV-1 91DJ263 subtype CRF02_AG infected in human PBMC assessed as reverse transcriptase activity after 6 days by microtiter plate-based assay. The settings on record: Human immunodeficiency virus 1, 91DJ263 subtype CRF02_AG, 144 h. In kind it is functional, organism-based. An outline of the steps:
as §1

Data set [13] in a line: Therapeutic index, ratio of TC50 for human PBMC to EC50 for HIV-1 02CM0015BBY subtype CRF02_AG infected in human PBMC. The settings on record: read-out: TI.
For data set [14], the system named is Human immunodeficiency virus 1. The experiment in a line: Antiviral activity against HIV-1 02CM0015BBY subtype CRF02_AG infected in human PBMC assessed as reverse transcriptase activity after 6 days by microtiter plate-based assay. The format is functional, organism-based. The settings on record: Human immunodeficiency virus 1, 02CM0015BBY subtype CRF02_AG, 144 h. An outline of the steps:
as §1

The subject of data set [15] is Human immunodeficiency virus 1. The experiment in a line: Antiviral activity against HIV-1 01CM0005BBY subtype CRF02_AG infected in human PBMC assessed as reverse transcriptase activity after 6 days by microtiter plate-based assay. In kind it is functional, organism-based. The settings on record: Human immunodeficiency virus 1, 01CM0005BBY subtype CRF02_AG, 144 h. An outline of the steps:
as §1

The nature of data set [16]: Cytotoxicity against human TZM-bl cells assessed as inhibition of cell viability by resazurin assay. The settings on record: read-out: TC50 (the source's name).
Data set [17] can be described thus: Cytotoxicity against human PBMC assessed as inhibition of cell viability by MTS assay. The settings on record: read-out: TC50 (the source's name). The format is cell-based. Background: Tetrazolium dyes change colour on reduction, which living cells bring about.
A short description of data set [18]: Therapeutic index, ratio of TC50 for human PBMC to EC50 for HIV-1 91DJ263 subtype CRF02_AG infected in human PBMC. The settings on record: read-out: TI.
Data set [19] deals with Human immunodeficiency virus 1. The experiment in a line: Antiviral activity against HIV-1 Ba-L subtype B infected in human PBMC assessed as reverse transcriptase activity after 6 days by microtiter plate-based assay. The format is functional, organism-based. The settings on record: Human immunodeficiency virus 1, Ba-L subtype B, 144 h. An outline of the steps:
as §1

Data set [20] is described as follows: Cytotoxicity against human MAGI-CCR5 cells assessed as inhibition of cell viability by MTS assay. In kind it is cell-based. The settings on record: read-out: TC50 (the source's name).
Data set [21] concerns Human immunodeficiency virus 1. The experiment in a line: Antiviral activity against HIV-1 Ba-L infected in human MAGI-CCR5 cells assessed as inhibition of viral replication after 48 hrs by chemiluminescence assay. The settings on record: Human immunodeficiency virus 1, Ba-L, MAGI-CCR5, 48 h. The format is functional, organism-based.
Data set [22] can be described thus: Therapeutic index, ratio of TC50 for human PBMC to EC50 for HIV-1 00UG_D26830M4 subtype D infected in human PBMC. The settings on record: read-out: TI.
A short description of data set [23]: Retardation factor of the compound using 40% EtOAc/hexanes as solvent system by silca gel chromatography. In kind it is physicochemical.

Usually EC50 stands for the concentration needed to bring the measured effect to its halfway point. A word on the EC90: it is the point of the concentration-response curve where the effect stands at 90%. What is called Ki is the equilibrium dissociation constant of an inhibitor or competing ligand from its target. Take `CCOC(=O)c1cccc(Cn2ccc3ccc(-c4ccc5ccn(Cc6cccc(C(=O)O)c6)c5c4)cc32)c1`: the selectivity ratio in data set [1] was above 141; in [5], above 116; in data set [7], above 121; in [11], above 147; in [13] it was above 137; in data set [18] it was above 141. In addition, the selectivity ratio in data set [22] is above 128. Further, the EC50 came out at 430 nM in [2]; 390 nM in data set [4]; 350 nM in data set [8]; 0.7 µM in [9]; 500 nM in data set [10]; 350 nM in [12]. For the same compound, the EC50 in [14] came to 370 nM; in data set [15], 340 nM; in data set [19], 410 nM; in data set [21], 300 nM. For the same compound, the EC90 in [2] is 1230 nM; in data set [4] it was 570 nM; in data set [8] it was 1000 nM; in [12] it was 580 nM; in data set [14], 560 nM; in data set [15] it was 550 nM. Besides, the EC90 in [19] stood at 590 nM. In data set [3], this compound returned a Ki of 1000 nM. This compound also came in with a Rf in [6] of 0.48. Moreover, the CC50 in data set [16] is above 50 µM; in data set [17] it was above 50 µM; in data set [20] it was 43 µM.
Consider `COC(=O)c1cccc(Cn2ccc3ccc(-c4ccc5ccn(Cc6cccc(C(=O)O)c6)c5c4)cc32)c1`, for which the selectivity ratio in data set [1] amounted to 29.1; in data set [5], 25.3; in [7], 32.2; in data set [11] it was 39.3; in data set [13] it was 47.8; in data set [18], 29.7. Moreover, in data set [22], the selectivity ratio stood at 33.3. In addition, the EC50 in data set [2] amounted to 460 nM; in data set [4], 350 nM; in [8], 400 nM; in data set [9], 0.2 µM; in data set [10], 200 nM; in data set [12] it was 390 nM. Besides, the EC50 in [14] is 240 nM; in [15], 290 nM; in data set [19], 360 nM; in data set [21], 200 nM. Besides, the EC90 was found to be 1430 nM in [2]; 580 nM in data set [4]; 990 nM in data set [8]; 920 nM in [12]; 520 nM in [14]; 540 nM in data set [15]. Further, in data set [19], the EC90 worked out at 630 nM. In data set [3], the affinity corresponds to a Ki of 600 nM. In addition, in [23], the Rf was determined as 0.13. Moreover, the values for the CC50 in [16], in [17] and in data set [20] were 53 µM, 11.6 µM and 15 µM, respectively.
For the compound `O=C(O)c1cccc(Cn2ccc3ccc(-c4ccc5cc[nH]c5c4)cc32)c1`, in data set [3], the Ki worked out at 2700 nM. The figures for the EC50 in [9], in data set [10] and in data set [21] were 15 µM, 47000 nM and 60000 nM, respectively. In data set [23], this compound came in with a Rf of 0.13. Also, the CC50 is above 100 µM in data set [16] and above 50 µM in data set [20].
For the compound enfuvirtide, the selectivity ratio in data set [1] is above 36; in [7] it was above 265; in data set [11], above 110; in data set [13], above 118; in [18], above 16.6; in data set [22] it was above 18.6. Also, the EC50 in [2] was above 2000 nM; in data set [4], 108 nM; in data set [12], 120 nM; in data set [14], 16.9 nM; in data set [19], 7.55 nM. Besides, the concentration for an effect of 90% (EC90) in data set [2] was above 2000 nM; in data set [4], 195 nM; in data set [8], 71.3 nM; in data set [12], 206 nM; in [14], 43.4 nM; in data set [15] it was 55.8 nM. Also, the EC90 in data set [19] is 23.6 nM. Also, the CC50 in [17] is above 2 µM.
Regarding `O=C(O)c1cccc(Cn2ccc3ccc(-c4ccc5ccn(Cc6ccc(-c7ccccc7)cc6)c5c4)cc32)c1`, the Ki in [3] stood at 2000 nM. Besides, the EC50 turned out to be 13 µM in data set [9], 2000 nM in data set [10] and 2100 nM in data set [21]. Besides, the CC50 is above 50 µM in data set [16] and 55 µM in data set [20].
